# Results published in publication PMC3769332 (Molecular & Cellular Proteomics : MCP, 2013).
# Ends that are not written are not given here.
# T1: SCRIB_3 (Homo sapiens, UniProt Q14160)
# T1 sequence (Q14160 1004-1093 limits assumed): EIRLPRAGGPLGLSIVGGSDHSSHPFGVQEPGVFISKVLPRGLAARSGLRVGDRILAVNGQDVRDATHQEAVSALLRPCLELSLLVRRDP
# T2: GST-Scrib PDZ3 (human, UniProt Q14160 994-1103)
# T2 sequence (looked up): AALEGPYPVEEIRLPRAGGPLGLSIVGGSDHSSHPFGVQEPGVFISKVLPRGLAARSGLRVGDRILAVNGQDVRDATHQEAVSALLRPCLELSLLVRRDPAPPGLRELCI
# What was measured:
# [1] = system: Xenopus embryo; experiment: Neural tube closure in Xenopus embryos; format: in vivo, Xenopus laevis; details: MO injected in dorsal blastomeres at 4- to 8-cell stage
# [2] = molecular target: T1, SCRIB_3; experiment: HTRF peptide-GST-PDZ binding
# [3] = system: Scrib PDZ1; experiment: HTRF peptide binding to Scrib PDZ1; design: species or system human
# [4] = molecular target: T2, GST-Scrib PDZ3; experiment: AlphaScreen or HTRF
# [5] = system: wild-type MEFs; experiment: Boyden chamber cell migration, wild-type MEF; format: cell-based, mouse; details: serum-induced
# How it was run: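 MEFs, wild-type or Crc/Crc, nucleofected transiently with GFP or GFP-Vangl2, then serum-starved 16 h and plated in the upper chamber of 8-μm pore polycarbonate transwells. Filter underside coated with human fibronectin ([…]). Serum (FCS) served as chemoattractant. Migrated cells were fixed in 4% formaldehyde, stained with 0.1% crystal violet and counted. Mann–Whitney U test versus control.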
# [6] = system: Scrib PDZ4; experiment: GST-Scrib PDZ pull-down, individual domain; format: binding, human; details: pull-down on HEK 293T extracts
# [7] = system: MEF^Crc/Crc; experiment: Boyden chamber cell migration, MEF Crc/Crc; format: cell-based, mouse; details: MEFs deficient for Scrib, serum-induced
# [8] = system: T47D cells; experiment: Boyden chamber cell migration, T47D; format: cell-based; details: stimulation with 1 nM HRG, 12 h
# How it was run: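 Transwell migration through 8-μm pore polycarbonate membranes, underside coated with 25 μg/ml rat-tail collagen I. T47D cells were lipofectamine-transfected with pEGFP, pEGFP-Vangl2 or mutants, serum-starved 16 h, and seeded in the top chamber. The bottom chamber held medium with or without HRG for 12 h. Non-migrated cells were scraped off; migrated cells were fixed in 4% formaldehyde, crystal violet-stained (0.1%) and counted. Fold change, three independent experiments summed.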
# [9] = system: Scrib PDZ3 domain; experiment: GST-Scrib PDZ pull-down, individual domain; format: binding, human; details: pull-down on HEK 293T extracts
# [10] = system: GST fused to the four Scrib PDZ domains; experiment: GST-Scrib PDZ pull-down; format: binding, human; details: pull-down on transfected HEK 293T extracts
# [11] = system: SNX27; experiment: Co-affinity purification with SNX27, HEK 293T; format: cell-based; details: streptavidin affinity purification, Western blot
molecule,measurement,setting,value
SNX27 MO: morpholino 5′-TCCCCCTCCTCGTCCGCCATCTTTT-3′ targeting SNX27 translation initiation (all phosphorodiamidate morpholino (PMO)),neural tube closure,[1],neural tube closure was strongly impaired in a dose-dependent manner
H-VLKNMNDPAWDETNL-OH [βPIX],binding to Scrib PDZ3,[2]; HTRF,able to bind
same,binding to Scrib PDZ1,[3],strongly bound
KSHKFVMRLQSETSV [Vangl2],EC50,[2],13 µM
MSCCRSSRTRRETQL [synthetic E6 carboxy-terminal peptide],EC50,[4],0.4 µM
VLKNMNDPAWDETNL [soluble non-biotinylated βPIX carboxy-terminal peptide (HTRF)],EC50,[4],8 µM
GFP-Vangl2: GFP fusion of Vangl2 overexpressed in cells (protein) MDTESQYSGYSYKSGHSRSSRKHRDRRDRHRSKSRDGGRGDKSVTIQAPGEPLLDNESTRGDERDDNWGETTTVVTGTSEHSISHDDLTRIAKDMEDSVPLDCSRHLGVAAGATLALLSFLTPLAFLLLPPLLWREELEPCGTACEGLFISVAFKLLILLLGSWALFFRRPKASLPRVFVLRALLMVLVFLLVVSYWLFYGVRILDARERSYQGVVQFAVSLVDALLFVHYLAVVLLELRQLQPQFTLKVVRSTDGASRFYNVGHLSIQRVAVWILEKYYHDFPVYNPALLNLPKSVLAKKVSGFKVYSLGEENSTNNSTGQSRAVIAAAARRRDNSHNEYYYEEAEHERRVRKRRARLVVAVEEAFTHIKRLQEEEQKNPREVMDPREAAQAIFASMARAMQKYLRTTKQQPYHTMESILQHLEFCITHDMTPKAFLERYLAAGPTIQYHKERWLAKQWTLVSEEPVTNGLKDGIVFLLKRQDFSLVVSTKKVPFFKLSEEFVDPKSHKFVMRLQSETSV,effect on cell migration,[5],increased cell migration
same,binding to individual GST-Scrib PDZ4,[6],some weak binding
same,effect on cell migration,[7],not significantly affected relative to control conditions
same,effect on cell migration,[8],increased cell migration
same,effect on cell migration,[8]; listed as GFP-Vangl2^Lp,did not affect this increased cell migration
same,binding to individual GST-Scrib PDZ3,[9],most efficient
same,binding to GST-Scrib PDZ1-4,[10],efficient binding
GFP-Vangl2ΔTSV: GFP-Vangl2 with deletion of the classical PDZ binding motif (protein) MDTESQYSGYSYKSGHSRSSRKHRDRRDRHRSKSRDGGRGDKSVTIQAPGEPLLDNESTRGDERDDNWGETTTVVTGTSEHSISHDDLTRIAKDMEDSVPLDCSRHLGVAAGATLALLSFLTPLAFLLLPPLLWREELEPCGTACEGLFISVAFKLLILLLGSWALFFRRPKASLPRVFVLRALLMVLVFLLVVSYWLFYGVRILDARERSYQGVVQFAVSLVDALLFVHYLAVVLLELRQLQPQFTLKVVRSTDGASRFYNVGHLSIQRVAVWILEKYYHDFPVYNPALLNLPKSVLAKKVSGFKVYSLGEENSTNNSTGQSRAVIAAAARRRDNSHNEYYYEEAEHERRVRKRRARLVVAVEEAFTHIKRLQEEEQKNPREVMDPREAAQAIFASMARAMQKYLRTTKQQPYHTMESILQHLEFCITHDMTPKAFLERYLAAGPTIQYHKERWLAKQWTLVSEEPVTNGLKDGIVFLLKRQDFSLVVSTKKVPFFKLSEEFVDPKSHKFVMRLQSE,effect on cell migration,[8],in contrast to the deletion of the classical PDZ binding motif
HA-tagged Vangl2: HA-tagged Vangl2 expressed in HEK 293T cells (protein) MDTESQYSGYSYKSGHSRSSRKHRDRRDRHRSKSRDGGRGDKSVTIQAPGEPLLDNESTRGDERDDNWGETTTVVTGTSEHSISHDDLTRIAKDMEDSVPLDCSRHLGVAAGATLALLSFLTPLAFLLLPPLLWREELEPCGTACEGLFISVAFKLLILLLGSWALFFRRPKASLPRVFVLRALLMVLVFLLVVSYWLFYGVRILDARERSYQGVVQFAVSLVDALLFVHYLAVVLLELRQLQPQFTLKVVRSTDGASRFYNVGHLSIQRVAVWILEKYYHDFPVYNPALLNLPKSVLAKKVSGFKVYSLGEENSTNNSTGQSRAVIAAAARRRDNSHNEYYYEEAEHERRVRKRRARLVVAVEEAFTHIKRLQEEEQKNPREVMDPREAAQAIFASMARAMQKYLRTTKQQPYHTMESILQHLEFCITHDMTPKAFLERYLAAGPTIQYHKERWLAKQWTLVSEEPVTNGLKDGIVFLLKRQDFSLVVSTKKVPFFKLSEEFVDPKSHKFVMRLQSETSV,interaction with SNX27,[11],interacts
